Reference: ChEMBL document CHEMBL3526060, “Impact of hydrolysis-mediated clearance on the pharmacokinetics of novel anaplastic lymphoma kinase inhibitors” (Drug Metab Dispos, 2013)

Tests used:
[1] = AUC (0 to infinity) in CD-1 mouse at 2 mg/kg, iv administered as single bolus dose by LC-MS/MS analysis; assay type: ADME, organism-based; set-up: time infinity, dose 2 mg/kg, route intravenous; conditions: plasma
How it was run: (§1)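 Single 2 mg/kg IV bolus via lateral tail vein to male CD-1 mice. Mice euthanized at 0.083–24 h, 3 per time point (27 animals); cardiac-puncture blood into heparin on ice, plasma spun at 4 °C and immediately extracted with acetonitrile/0.1% formic acid plus IS, LC-MS/MS. Noncompartmental CL = Dose/AUC0–inf, t1/2 = 0.693/k, Vss from AUMC/AUC, MRT = Vss/CL.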

[2] = Plasma clearance in CD-1 mouse at 2 mg/kg, iv administered as single bolus dose by LC-MS/MS analysis; assay type: ADME, organism-based; set-up: dose 2 mg/kg, route intravenous; how it was run: as §1
[3] = Mean residence time in CD-1 mouse at 2 mg/kg, iv administered as single bolus dose by LC-MS/MS analysis; assay type: ADME, organism-based; set-up: dose 2 mg/kg, route intravenous; conditions: in vivo; how it was run: as §1
[4] = Half life in CD-1 mouse at 2 mg/kg, iv administered as single bolus dose by LC-MS/MS analysis; assay type: ADME, organism-based; set-up: dose 2 mg/kg, route intravenous; conditions: in vivo; how it was run: as §1
[5] = Volume of distribution at steady state in CD-1 mouse at 2 mg/kg, iv administered as single bolus dose by LC-MS/MS analysis; assay type: ADME, organism-based; set-up: dose 2 mg/kg, route intravenous; conditions: in vivo, read-out: Vdss; how it was run: as §1
[6] = Intrinsic clearance in CD-1 mouse liver microsomes at 0.1 uM by LC-MS/MS analysis in presence of NADPH; assay type: ADME; conditions: read-out: CLH
How it was run: (§2)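 Liver microsomes (0.25 mg/mL protein, 0.1 M phosphate pH 7.4) from mouse, rat, dog or human; substrate 0.1 or 1 µM with 1 mM NADPH (mouse also without). Samples at 0, 10, 20, 30, 40 min into acetonitrile with tolbutamide, centrifuged, LC-MS/MS; CLint = (0.693/t1/2)/microsomal protein concentration.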

[7] = Intrinsic clearance in Sprague-Dawley rat liver microsomes at 0.1 uM by LC-MS/MS analysis in presence of NADPH; assay type: ADME; conditions: read-out: CLH; how it was run: as §2
[8] = AUC (0 to infinity) in CD-1 mouse at 20 mg/kg, po administered through gavage by LC-MS/MS analysis; assay type: ADME, organism-based; set-up: time infinity, dose 20 mg/kg, route oral; conditions: plasma
How it was run: (§3)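 Male CD-1 mice, fasted overnight, food returned 2 h post-dose; single oral gavage at 20, 50 or 100 mg/kg. Terminal cardiac-puncture blood at 0.25, 0.5, 1, 2, 4, 6, 8, 24 h, 3 mice per time point; heparinized plasma extracted into acetonitrile/formic acid with IS, LC-MS/MS. Noncompartmental analysis: linear trapezoidal AUC extrapolated to infinity, CL/F, F relative to 2 mg/kg IV.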

[9] = Apparent oral clearance in CD-1 mouse at 20 mg/kg, po administered through gavage by LC-MS/MS analysis; assay type: ADME, organism-based; set-up: dose 20 mg/kg, route oral; conditions: in vivo; how it was run: as §3
[10] = Oral bioavailability in CD-1 mouse at 20 mg/kg administered through gavage by LC-MS/MS analysis relative to 2 mg/kg, iv dose; assay type: ADME, organism-based; conditions: in vivo; how it was run: as §3
[11] = Cmax in CD-1 mouse at 50 mg/kg, po administered through gavage by LC-MS/MS analysis; assay type: ADME, organism-based; set-up: dose 50 mg/kg, route oral; conditions: in vivo; how it was run: as §3
[12] = Tmax in CD-1 mouse at 50 mg/kg, po administered through gavage by LC-MS/MS analysis; assay type: ADME, organism-based; set-up: dose 50 mg/kg, route oral; conditions: in vivo; how it was run: as §3
[13] = Half life in CD-1 mouse at 50 mg/kg, po administered through gavage by LC-MS/MS analysis; assay type: ADME, organism-based; set-up: dose 50 mg/kg, route oral; conditions: in vivo; how it was run: as §3
[14] = AUC (0 to infinity) in CD-1 mouse at 50 mg/kg, po administered through gavage by LC-MS/MS analysis; assay type: ADME, organism-based; set-up: time infinity, dose 50 mg/kg, route oral; conditions: plasma; how it was run: as §3
[15] = Apparent oral clearance in CD-1 mouse at 50 mg/kg, po administered through gavage by LC-MS/MS analysis; assay type: ADME, organism-based; set-up: dose 50 mg/kg, route oral; conditions: in vivo; how it was run: as §3
Mus musculus = test: Oral bioavailability in CD-1 mouse at 50 mg/kg administered through gavage by LC-MS/MS analysis relative to 2 mg/kg, iv dose; assay type: ADME, organism-based; conditions: in vivo; how it was run: as §3
[16] = Cmax in CD-1 mouse at 100 mg/kg, po administered through gavage by LC-MS/MS analysis; assay type: ADME, organism-based; set-up: dose 100 mg/kg, route oral; conditions: in vivo; how it was run: as §3
[17] = Tmax in CD-1 mouse at 100 mg/kg, po administered through gavage by LC-MS/MS analysis; assay type: ADME, organism-based; set-up: dose 100 mg/kg, route oral; conditions: in vivo; how it was run: as §3
[18] = Half life in CD-1 mouse at 100 mg/kg, po administered through gavage by LC-MS/MS analysis; assay type: ADME, organism-based; set-up: dose 100 mg/kg, route oral; conditions: in vivo; how it was run: as §3
[19] = AUC (0 to infinity) in CD-1 mouse at 100 mg/kg, po administered through gavage by LC-MS/MS analysis; assay type: ADME, organism-based; set-up: time infinity, dose 100 mg/kg, route oral; conditions: plasma; how it was run: as §3
[20] = Apparent oral clearance in CD-1 mouse at 100 mg/kg, po administered through gavage by LC-MS/MS analysis; assay type: ADME, organism-based; set-up: dose 100 mg/kg, route oral; conditions: in vivo; how it was run: as §3
[21] = Oral bioavailability in CD-1 mouse at 100 mg/kg administered through gavage by LC-MS/MS analysis relative to 2 mg/kg, iv dose; assay type: ADME, organism-based; conditions: in vivo; how it was run: as §3
[22] = Intrinsic clearance in human liver microsomes at 0.1 uM by LC-MS/MS analysis in presence of NADPH; assay type: ADME; conditions: read-out: CLH; how it was run: as §2
[23] = Intrinsic clearance in CD-1 mouse liver microsomes at 0.1 uM by LC-MS/MS analysis in absence of NADPH; assay type: ADME; conditions: read-out: CLH; how it was run: as §2
[24] = Intrinsic clearance in CD-1 mouse liver microsomes at 1 uM by LC-MS/MS analysis in presence of NADPH; assay type: ADME; conditions: read-out: CLH; how it was run: as §2
[25] = Intrinsic clearance in Sprague-Dawley rat liver microsomes at 1 uM by LC-MS/MS analysis in presence of NADPH; assay type: ADME; conditions: read-out: CLH; how it was run: as §2
[26] = Intrinsic clearance in Beagle dog liver microsomes at 1 uM by LC-MS/MS analysis in presence of NADPH; assay type: ADME, Canis lupus familiaris; conditions: read-out: CLH; how it was run: as §2
[27] = Intrinsic clearance in human liver microsomes at 1 uM by LC-MS/MS analysis in presence of NADPH; assay type: ADME; conditions: read-out: CLH; how it was run: as §2
[28] = Intrinsic clearance in CD-1 mouse liver microsomes at 1 uM by LC-MS/MS analysis in absence of NADPH; assay type: ADME; conditions: read-out: CLH; how it was run: as §2
[29] = In vitro half life in CD-1 mouse plasma at 0.83 uM by LC-MS/MS analysis; assay type: ADME, cell-free
How it was run: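 Screening stability: compound at 0.83 µM in mouse plasma at 37 °C, up to 3 h; timed aliquots quenched into acetonitrile with tolbutamide IS, centrifuged, LC-MS/MS; half-life from depletion, CLint = (0.693/t1/2)/plasma concentration.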

[30] = Cmax in CD-1 mouse at 20 mg/kg, po administered through gavage by LC-MS/MS analysis; assay type: ADME, organism-based; set-up: dose 20 mg/kg, route oral; conditions: in vivo; how it was run: as §3
[31] = Tmax in CD-1 mouse at 20 mg/kg, po administered through gavage by LC-MS/MS analysis; assay type: ADME, organism-based; set-up: dose 20 mg/kg, route oral; conditions: in vivo; how it was run: as §3
[32] = Half life in CD-1 mouse at 20 mg/kg, po administered through gavage by LC-MS/MS analysis; assay type: ADME, organism-based; set-up: dose 20 mg/kg, route oral; conditions: in vivo; how it was run: as §3
Plasma [33] = test: Drug metabolism in CD-1 mouse plasma assessed as hydrolysis metabolite formation rate by LC-MS/MS analysis; assay type: ADME, cell-free
How it was run: (§4)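 Mouse plasma depletion kinetics at 37 °C, substrate range 0.0023–5 µM, up to 3 h; samples quenched into acetonitrile/tolbutamide, LC-MS/MS. CLint per concentration from t1/2; apparent Vmax and Km fitted by nonlinear regression to Michaelis-Menten, formation rate simulated from fit; mean of two replicates.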

[34] = Drug metabolism in CD-1 mouse liver microsomes assessed as hydrolysis metabolite formation rate by LC-MS/MS analysis; assay type: ADME
How it was run: (§5)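 Mouse liver microsomes 0.25 mg/mL in 0.1 M phosphate pH 7.4, with or without 1 mM NADPH, substrate 0.0023–5 µM; sampling to 40 min into acetonitrile/IS, LC-MS/MS depletion. Hydrolysis Vmax/Km solved from no-NADPH incubations, then NADPH-dependent constants; metabolite formation rate simulated from fitted constants; duplicates.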

[35] = Drug metabolism in CD-1 mouse NADPH-fortified liver microsomes assessed as hydrolysis metabolite formation rate by LC-MS/MS analysis; assay type: ADME; how it was run: as §5
Plasma [36] = test: Drug metabolism in CD-1 mouse plasma assessed as maximum intrinsic clearance for hydrolysis metabolite formation by LC-MS/MS analysis; assay type: ADME, cell-free; how it was run: as §4
[37] = Fraction unbound in CD-1 mouse liver microsomes after 7 hrs by equilibrium dialysis method; assay type: ADME
How it was run: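 Equilibrium dialysis of 0.25 mg/mL mouse liver microsomes in phosphate buffer against PBS, 7 h at 37 °C, 5% CO2, test compound 0.1, 0.5 or 2 µM, triplicate; LC-MS/MS; fraction unbound = buffer/microsome concentration.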

[38] = Fraction unbound in CD-1 mouse plasma after 7 hrs by equilibrium dialysis method; assay type: ADME, cell-free
How it was run: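 Mouse plasma pre-treated 20 min with 100 µM DFP to block hydrolysis, spiked at 0.1, 0.5 or 2 µM, equilibrium dialysis against PBS for 7 h at 37 °C, 5% CO2, triplicate; matrix-matched samples extracted with acetonitrile/IS, LC-MS/MS; fu = buffer/plasma concentration.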

Plasma [39] = test: Metabolic stability in CD-1 mouse plasma assessed as hydrolysis product M1 [(1s,4s)-4-(2-amino-6-((4-(2-hydroxypropan-2-yl)piperidin-1-yl)methyl)-1H-benzo[d]imidazol-1-yl)-N-isopropylcyclohexanecarboxamide] formation at 5 uM after 20 mins by LC-MS/MS analysis; assay type: ADME, cell-free

CC(C)NC(=O)[C@H]1CC[C@@H](n2/c(=N/C(=O)c3ccc(F)cc3)[nH]c3ccc(CN4CCC(C(C)(C)O)CC4)cc32)CC1
AUC(0-inf) [1]: 0.627 µM·h
clearance [2]: 92 mL/min/kg
MRT [3]: 0.474 h
half-life [4]: 1.05 h
Vd [5]: 2.62 L/kg
microsomal CLint at 0.1 µM [6]: 891 µL/min/mg
microsomal CLint at 0.1 µM [7]: 14 µL/min/mg
AUC(0-inf) [8]: 1.31 µM·h
CL/F [9]: 437 mL/min/kg
bioavailability [10]: 21.1%
Cmax [11]: 10.7 µM
Tmax [12]: 1 h
half-life [13]: 2.3 h
AUC(0-inf) [14]: 23.7 µM·h
CL/F [15]: 60.8 mL/min/kg
F (Mus musculus): 151%
Cmax [16]: 15.2 µM
Tmax [17]: 1 h
half-life [18]: 2.17 h
AUC(0-inf) [19]: 37.4 µM·h
CL/F [20]: 77.2 mL/min/kg
bioavailability [21]: 120%
microsomal CLint at 0.1 µM [22]: 93 µL/min/mg
microsomal CLint at 0.1 µM [23]: 805 µL/min/mg
microsomal CLint at 1 µM [24]: 110 µL/min/mg
microsomal CLint at 1 µM [25]: 13 µL/min/mg
microsomal CLint at 1 µM [26]: 33 µL/min/mg
microsomal CLint at 1 µM [27]: 67 µL/min/mg
microsomal CLint at 1 µM [28]: 50 µL/min/mg
half-life at 0.83 µM [29]: 0.2 h
Cmax [30]: 0.782 µM
Tmax [31]: 0.25 h
half-life [32]: 1.23 h
Vmax(app) (Plasma [33]): 19.7 pmol/min/mL
Km (Plasma [33]; read-out: Km(app)): 0.276 µM
Vmax(app) [34]: 82 pmol/min/mg
Km ([34]; read-out: Km(app)): 0.0437 µM
Vmax(app) [35]: 45.4 pmol/min/mg
Km ([35]; read-out: Km(app)): 0.263 µM
CL (Plasma [36]): 71.4 uL/min.ml
fraction unbound at 7 h [37]: 0.76
fraction unbound at 7 h [38]: 0.02
Drug metabolism (Plasma [39]): metabolite_detected
